According to ChEMBL document CHEMBL4513216, “Probing the Open Global Health Chemical Diversity Library for Multistage-Active Starting Points for Next-Generation Antimalarials” (ACS Infect Dis, 2020):

Assay: Toxicity liver stage against HepG2, at 10uM
Assay type: cell-based
Parameters: test concentration 10 uM, cell line HepG2-A16-CD81EGFP
Settings: human, HepG2-A16-CD81EGFP cells; read-out: INHIBITION
Method in brief: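 Uninfected HepG2-A16-CD81EGFP cells, 3 × 10^3 per well, 1536-well, plated on prespotted compound at 10 μM final, parasite-free screening media added to match infected plates; puromycin 10 μM positive, DMSO 0.5% negative; run in parallel with 48 h PbLuc assay at 37 °C, 5% CO2; viability by CellTiter-Glo luminescence, normalized to controls.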

In the case of `CC(C)(C)NC(=O)COc1ccc(CNCc2ccccn2)cc1`, the cytotoxicity at 10 µM is reported as -11.5%.
For `COc1ccc(CN[C@@H]2CO[C@H](CNC(=O)NC(C)C)[C@H]2O)cc1`, the cytotoxicity at 10 µM was -4.7%.
In the case of `O=C1CCNc2ccc(F)cc2CN1Cc1ccccc1`, the cytotoxicity at 10 µM is reported as -3.03%.
Compound `O=C(CNC(=O)N1CCc2c([nH]c3ccc(Cl)cc23)C1)NC1CCCC1` has a cytotoxicity at 10 µM of -2.91%.
`O=C(COc1coc(CN2CCCC2)cc1=O)Nc1ccc(Cl)c(Cl)c1` showed a cytotoxicity at 10 µM of 0.0723%.
For `Cc1cc(-c2nn3c(C4CC4)nnc3s2)on1`, the cytotoxicity at 10 µM was -2.37%.
Compound `COCCN(Cc1ccoc1)C(=O)c1c(F)cccc1F` has a cytotoxicity at 10 µM of 10.6%.
`Cc1nc(-c2cnn(C)c2)nc2c1CN(C(=O)c1cccn1C)CC2` showed a cytotoxicity at 10 µM of 4.87%.
`CO[C@H]1CC[C@H]2[C@H]1OCCN2C(=O)c1ccc(C)nc1` showed a cytotoxicity at 10 µM of -141%.
Compound `Cc1cs/c(=N\C(=O)Cn2nc(N3CCC(C)CC3)ccc2=O)[nH]1` has a cytotoxicity at 10 µM of 1.34%.
`O=C(NCCC1=CCCCC1)C1CCCN(c2ccc3nncn3n2)C1` (configuration not stated) showed a cytotoxicity at 10 µM of 4.01%.
`COc1ccc2nnc(C(=O)NCC3CCCC3)nc2c1` gave a cytotoxicity at 10 µM of -3.35%.
With `CC(=O)N1CCOC(CCc2cc(-c3c(C)noc3C)ncn2)C1` (configuration not stated) the cytotoxicity at 10 µM was -1.98%.
`CCC(=O)N1CCCC1c1n[nH]cc1-c1ccccc1F` (configuration not stated) gave a cytotoxicity at 10 µM of -3.02%.
`COCC(=O)N1CCC([C@@H]2C[C@H](C(F)(F)F)n3nc(C)cc3N2)CC1` showed a cytotoxicity at 10 µM of -33.6%.
Compound `CC(=O)N1CCC(C(=O)N2CCCC(Cc3ccccn3)C2)CC1` (configuration not stated) has a cytotoxicity at 10 µM of 6.97%.
`CC(=O)N1CCC(c2cc(Nc3ncccn3)nc(C)n2)C1` (configuration not stated) showed a cytotoxicity at 10 µM of -27.7%.
With `CC(=O)N1CCN(C(C)C)CC(COc2ccccc2)C1` (configuration not stated) the cytotoxicity at 10 µM was -28.8%.
`CCNC(=O)c1cccc(CNC(=O)c2cnc(C(C)(C)C)s2)c1` gave a cytotoxicity at 10 µM of -0.969%.
Work on `O=C(COC1CCCC1)N1CCC(C(O)c2ccc(F)cc2)CC1` (configuration not stated) yielded a cytotoxicity at 10 µM of 6.62%.
`COc1ccc(C2CCCN2c2cnc3ccccc3n2)c(OC)c1` (configuration not stated) showed a cytotoxicity at 10 µM of 7.54%.
With `COc1ccc(Cl)cc1NCC(=O)N(Cc1cccnc1)C1CC1` the cytotoxicity at 10 µM was 11.8%.
`CC(C)(NCCOc1ccc(CC#N)cc1)c1nccs1` showed a cytotoxicity at 10 µM of -3.25%.
`COc1cccc(CN(C)Cc2c(C)noc2C)c1OC` gave a cytotoxicity at 10 µM of 8.82%.
With `c1csc(-c2nc(CN3CCN(c4cnccn4)CC3)co2)c1` the cytotoxicity at 10 µM was -5.67%.
Work on `CCc1nsc(N2CCOC3(CCCC3)C2)n1` yielded a cytotoxicity at 10 µM of 6.05%.
With `COc1cc2c(cc1OC)CN(C(=O)Cn1nc(C)cc1C)CC2` the cytotoxicity at 10 µM was 1.29%.
`O=C1CC[C@H](C(=O)N(Cc2cccc(Br)c2)C2CC2)N1` showed a cytotoxicity at 10 µM of 7.24%.
In the case of `CC(C)(C)c1n[nH]c(C2CN(Cc3ncc[nH]3)CCO2)n1` (configuration not stated), the cytotoxicity at 10 µM is reported as 3.01%.
Work on `CC(=O)N(C)C1CCN(C(=O)NCCc2cc(F)ccc2F)CC1` yielded a cytotoxicity at 10 µM of -7.76%.
Compound `CCN(C(=O)CN1CCn2c(C)nnc2C1)C1=CCCCC1` has a cytotoxicity at 10 µM of 13.4%.
In the case of `Cc1c(NCCCOc2cccc(C#N)c2)cccc1C(N)=O`, the cytotoxicity at 10 µM is reported as -0.572%.
Compound `Cc1nc(CN2CCC(c3nc4cc(Cl)ccc4o3)CC2)oc1C` has a cytotoxicity at 10 µM of -8.56%.
`O=C(NCc1ccccc1F)N1CCCCC1C1OCCO1` (configuration not stated) gave a cytotoxicity at 10 µM of 2.01%.
Compound `O=C(CCNC(=O)c1cccc(OC(F)F)c1)Nc1cccnc1` has a cytotoxicity at 10 µM of 0.258%.
In the case of `CCC(NC(=O)NCc1cccc(N(C)C)n1)c1cccs1` (configuration not stated), the cytotoxicity at 10 µM is reported as 17.9%.
`CN1CCC(NC(=O)Nc2ccc(Cl)c(F)c2)C1=O` (configuration not stated) showed a cytotoxicity at 10 µM of -136%.
`CCC(C)Oc1cc(C(=O)Nc2nccs2)ccn1` (configuration not stated) showed a cytotoxicity at 10 µM of -6.19%.
Work on `CC(CO)NC(=O)c1ccc(NCc2ccc(F)c(F)c2)cc1` (configuration not stated) yielded a cytotoxicity at 10 µM of -5.89%.
In the case of `COCCN1CC=C(c2cccc(OC)c2)CC1`, the cytotoxicity at 10 µM is reported as 6.45%.
`CC(CCc1ccccc1)N1CCC(C(=O)Nc2ccccn2)CC1` (configuration not stated) showed a cytotoxicity at 10 µM of 13.5%.
In the case of `Cc1ccc(NC(=O)NCCc2cnn(C)c2)c(N(C)C)n1`, the cytotoxicity at 10 µM is reported as 13.4%.
For `O=C(c1ccc2c(c1)[nH]c(=O)n2C1CCCC1)N1CCSCC1`, the cytotoxicity at 10 µM was -42.3%.
Compound `CCCC(C)NC(=O)c1ccc(-c2ccco2)[nH]c1=O` (configuration not stated) has a cytotoxicity at 10 µM of -20%.
With `CC(NC1(CNC(=O)CC(C)(C)C)CCOCC1)c1ccccc1` (configuration not stated) the cytotoxicity at 10 µM was 8.57%.
`CN(CCNC(=O)N1CCN(Cc2ccon2)CC1)c1ccccc1` gave a cytotoxicity at 10 µM of 22.2%.
In the case of `CCc1nc(CC(=O)Nc2cnn(CC3CCCO3)c2)cs1` (configuration not stated), the cytotoxicity at 10 µM is reported as -3.11%.
`CCOc1ccc(CN(C)C(=O)NC(C)c2nncn2C)cc1` (configuration not stated) gave a cytotoxicity at 10 µM of 8.62%.
With `Cc1n[nH]c(C2CN(C(=O)CCc3ccsc3)CCO2)n1` (configuration not stated) the cytotoxicity at 10 µM was -5.15%.
For `CN(C)C(=O)Cc1nc(CN2CCCCC2Cn2cccn2)cs1` (configuration not stated), the cytotoxicity at 10 µM was 6.04%.
Work on `NC(=O)c1ccc(CN2CCCC(O)C2)cc1` (configuration not stated) yielded a cytotoxicity at 10 µM of 0.459%.
With `COCC1CN(C(=O)c2ccc(C)o2)Cc2nccn2C1` (configuration not stated) the cytotoxicity at 10 µM was -97.1%.
Work on `O=C(C1CCCN(C2CCOCC2)C1)N1CCc2ncccc2C1` (configuration not stated) yielded a cytotoxicity at 10 µM of 4.21%.
Compound `COC(=O)c1ccc(C(=O)N2CCCC(Nc3ccc(F)cc3)C2)cc1` (configuration not stated) has a cytotoxicity at 10 µM of 1.34%.
`COCCCC1(CO)CCCN(CCOC)C1` (configuration not stated) gave a cytotoxicity at 10 µM of -1.87%.
`CCc1cnc(C)nc1NCCNc1nc(C)cc(=O)[nH]1` gave a cytotoxicity at 10 µM of -9.01%.
In the case of `COC1CCCN(CCCc2cn[nH]c2)C1` (configuration not stated), the cytotoxicity at 10 µM is reported as 2.24%.
With `Cc1ccc(CN(Cc2ccncc2)C2CCN(C)CC2)s1` the cytotoxicity at 10 µM was 7.39%.
`O=C(CC1CCc2ccccc21)N1CCC(O)(Cn2ccnc2)CC1` (configuration not stated) showed a cytotoxicity at 10 µM of 5.01%.
`CO[C@@H]1c2ccccc2C2(CCN(C(=O)CNS(C)(=O)=O)CC2)[C@H]1O` showed a cytotoxicity at 10 µM of 11.1%.
Compound `c1ccc(-c2nc(CCNC3CCOC4(CCOCC4)C3)no2)cc1` (configuration not stated) has a cytotoxicity at 10 µM of 4.47%.
Work on `CC(CN1CCOCC1)NC1CCN(Cc2cccc(O)c2)CC1` (configuration not stated) yielded a cytotoxicity at 10 µM of -0.683%.
Work on `COc1ccc(CN2C[C@@H](CN(C)C)[C@@H](CO)C2)cc1CN1CCCC1` yielded a cytotoxicity at 10 µM of 4.59%.
`Cc1cccc(C(C(=O)NCCCc2nnc3ccccn23)N(C)C)c1` (configuration not stated) gave a cytotoxicity at 10 µM of -7.88%.
Compound `Cc1nc(CCCNC(=O)C2CC(=O)N(C(C)(C)C)C2)sc1C` (configuration not stated) has a cytotoxicity at 10 µM of -6.86%.
`CCC(NC(=O)C1CCN(S(C)(=O)=O)CC1)c1ccc(OC)c(OC)c1` (configuration not stated) gave a cytotoxicity at 10 µM of -6.69%.
`CN(C)C(=O)CN1CCN(Cc2coc(-c3cccc(F)c3)n2)CC1` gave a cytotoxicity at 10 µM of -3.16%.
For `Cc1cc(C)n(CC2CCCN2CC(=O)Nc2cc(C(C)C)no2)n1` (configuration not stated), the cytotoxicity at 10 µM was 0.407%.
`COc1ccnc(N2CCN(CC(=O)N3CCOC(C)C3)CC2)n1` (configuration not stated) showed a cytotoxicity at 10 µM of -5.4%.
Work on `CC(C(=O)N1CCCN(c2ccccc2C#N)CC1)n1cccn1` (configuration not stated) yielded a cytotoxicity at 10 µM of -8.3%.
`COc1ccc(C2=CCN(C(=O)C3CCC3)CC2)cc1` showed a cytotoxicity at 10 µM of -13.1%.
Work on `CC(NC(=O)NCCCn1cccn1)c1ccc2c(c1)OCCCO2` (configuration not stated) yielded a cytotoxicity at 10 µM of -9.13%.
`Cc1nccn1C1CCCN(C(=O)CCCNc2ncccn2)C1` (configuration not stated) showed a cytotoxicity at 10 µM of -6.42%.
Work on `Cc1ccc(N2CCCC(NCC(=O)NC(C3CC3)C3CC3)C2)nn1` (configuration not stated) yielded a cytotoxicity at 10 µM of -2.8%.
Compound `Cc1nn(C)c(Cl)c1C1CCCN1C(=O)c1cnc[nH]1` (configuration not stated) has a cytotoxicity at 10 µM of -2.11%.
With `CCOc1cc(/C=C/c2ncc(C(=O)O)s2)ccc1O` the cytotoxicity at 10 µM was 0.241%.
`CS(=O)(=O)NC1CCCN(C(=O)NCc2cccnc2)C1` (configuration not stated) gave a cytotoxicity at 10 µM of 1.59%.
`Cc1noc([C@@H]2C[C@@H]3CCN(CC4CC4)C[C@H]3O2)n1` showed a cytotoxicity at 10 µM of -139%.
For `CCn1nc(C)cc1C(=O)N1CC[C@H](OC)[C@H]2CN(CC3CC3)C[C@H]21`, the cytotoxicity at 10 µM was -133%.
For `Cn1nnc2c1CCN(Cc1ccoc1)C2COCc1ccccc1` (configuration not stated), the cytotoxicity at 10 µM was -138%.
`CNC(=O)[C@H]1C[C@H]2OCC[C@H]2N(Cc2cccc3ccccc23)C1` gave a cytotoxicity at 10 µM of 7.67%.
For `O=C(CCN1C[C@H]2CC[C@@H]1C2)N1CCN(c2cccc(Cl)c2)C(=O)C1`, the cytotoxicity at 10 µM was 1.4%.
